The target of series [1] is T1, SUMO-activating enzyme (Homo sapiens) (UniProt Q9UBE0+Q9UBT2). Description: Inhibition of SAE in human HCT116 cells xenografted in NCr nude mouse assessed as improvement in SUMO-inhibitor adduct durability at 50 mg/kg, iv and measured up to 16 hrs by mass spectrometry. It counts as organism-based. The following applies: HCT-116. The method, boiled down:
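Single IV dose at t = 0 to female Ncr nude mice bearing HCT-116 tumors, n = 3 per time point. Tumors harvested 2, 4, 8 and 16 h post-injection. Read-out is the adduct/SAE ratio: quantity of SUMO-compound adduct over quantity of total SAE enzyme, both measured by mass spectrometry. Values are averaged per time point.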

The target of series [2] is T1, SUMO-activating enzyme (Homo sapiens). Nature of the series: Inhibition of SAE in human HCT116 cells xenografted in NCr nude mouse assessed as reduction in SUMO2/3 protein conjugates at 50 mg/kg, iv and measured up to 16 hrs by immunohistochemistry analysis. The conditions noted are these: HCT-116. It is filed as organism-based. Put shortly:
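HCT-116 tumors in female Ncr nude mice, n = 3 per time point, after a single IV dose at t = 0. SUMO2/3 conjugation in tumors measured by IHC at 2, 4, 8 and 16 h. Read-out is nuclei staining positive for SUMO2/3 conjugates over total nuclei, normalized to vehicle-treated animals (time = 0 h), expressed as percent inhibition.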

Series [3] deals with OCI-Ly10. Description: Antitumor activity against human OCI-Ly10 cells xenografted in CB17 SCID mouse assessed as tumor growth inhibition at 50 mg/kg, sc mg/kg administered once daily for 21 days and measured twice weekly. It is filed as functional, organism-based. The following applies: time 21.0 day. Put shortly: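 Female CB17 SCID mice carrying OCI-Ly10 tumors (~200 mm3) were randomized, n = 8/group, with treatment from Day 1. Schedules were QD x21 (Days 1–21) or QD x3/week (three consecutive dosing days, four off). Tumor volume was measured twice weekly.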
On the technique in general: In xenograft studies the graft and the host belong to different species.

Series [4] concerns HCT-116. Nature of the series: Antitumor activity against human HCT-116 cells xenografted in Ncr/nude mouse assessed as tumor growth inhibition at 50 mg/kg, sc administered once daily for 21 days and measured twice weekly. It is filed as functional, organism-based. The following applies: time 21.0 day. Put shortly: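 Female Ncr/nude mice carrying HCT-116 tumors (~200 mm3) were randomized, n = 8/group, with treatment from Day 1. Schedules were QD x21 (Days 1–21) or QD x3/week (three consecutive dosing days, four off). Tumor volume was measured twice weekly.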

Series [5] in a line: Volume of distribution at steady state in rat plasma at 1 mg/kg, iv. It counts as ADME, organism-based. The conditions noted are these: read-out: Vdss.
A short description of series [6]: Half life in rat blood at 1 mg/kg, iv. It is filed as ADME, organism-based.
Series [7] is described as follows: AUC in rat plasma at 1 mg/kg, iv. It is filed as ADME, organism-based. Also noted: dose 1 mg/kg.
Series [8] in a line: AUC in rat blood at 10 mg/kg, po. It counts as ADME, organism-based. Set-up: dose 10 mg/kg.
Series [9] has as its system HCT-116. Description: Antitumor activity against human HCT116 cells xenografted in sc dosed NCr nude mouse assessed as tumor growth inhibition administered twice per day for 21 days by vernier caliper method. The conditions noted are these: dose 150.0 mg/kg, time 21.0 day. It counts as functional, organism-based. Put shortly:
(§1)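 Female NCr nude mice with HCT-116 tumors, n = 10/arm, dosed subcutaneously until Day 21. Schedules were BID x21 (days 1–21) or BID BIW (days 1, 4, 8, 11, 15, 18, 21).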

A short description of series [10]: Clearance in rat plasma at 1 mg/kg, iv. It counts as ADME, organism-based. The following applies: in vivo.
Series [11] can be described thus: AUC in rat blood at 1 mg/kg, iv. Also noted: dose 1 mg/kg. It is filed as ADME, organism-based.
Another series concerns the target Carbonic anhydrase 1 (Homo sapiens, UniProt P00915). Nature of the series: Inhibition of human erythrocyte CA1 using fluorescein diacetate as substrate at […] by fluorometric esterase assay.
For series [12], the system named is HCT-116. Nature of the series: Antitumor activity against human HCT116 cells xenografted in sc dosed NCr nude mouse assessed as tumor growth inhibition administered on day 1, 2, 8, 9, 15, […] and […] by vernier caliper method. It counts as functional, organism-based. The conditions noted are these: dose 150.0 mg/kg, time 21.0 day.
Series [13] in a line: Oral bioavailability in rat plasma at 10 mg/kg. It is filed as ADME, organism-based.
Series [14] can be described thus: AUC in rat plasma at 10 mg/kg, po. Set-up: dose 10 mg/kg. It is filed as ADME, organism-based.
For the next series, the target named is T2, NEDD8 activating enzyme (Homo sapiens, UniProt Q8TBC4).
T2 sequence (Q8TBC4 whole entry): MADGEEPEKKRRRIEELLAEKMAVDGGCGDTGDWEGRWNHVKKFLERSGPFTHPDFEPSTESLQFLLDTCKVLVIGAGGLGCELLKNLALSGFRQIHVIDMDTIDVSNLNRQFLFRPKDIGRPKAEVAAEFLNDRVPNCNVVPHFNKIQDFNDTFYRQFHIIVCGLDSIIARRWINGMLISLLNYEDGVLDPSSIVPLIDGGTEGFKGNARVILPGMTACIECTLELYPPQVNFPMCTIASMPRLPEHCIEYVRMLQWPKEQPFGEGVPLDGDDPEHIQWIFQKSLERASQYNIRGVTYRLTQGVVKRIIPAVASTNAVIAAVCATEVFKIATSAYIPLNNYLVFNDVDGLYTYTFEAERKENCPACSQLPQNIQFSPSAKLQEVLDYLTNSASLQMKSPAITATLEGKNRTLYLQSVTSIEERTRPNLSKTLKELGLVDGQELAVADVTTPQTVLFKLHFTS
T2 sequence (Q13564 whole entry): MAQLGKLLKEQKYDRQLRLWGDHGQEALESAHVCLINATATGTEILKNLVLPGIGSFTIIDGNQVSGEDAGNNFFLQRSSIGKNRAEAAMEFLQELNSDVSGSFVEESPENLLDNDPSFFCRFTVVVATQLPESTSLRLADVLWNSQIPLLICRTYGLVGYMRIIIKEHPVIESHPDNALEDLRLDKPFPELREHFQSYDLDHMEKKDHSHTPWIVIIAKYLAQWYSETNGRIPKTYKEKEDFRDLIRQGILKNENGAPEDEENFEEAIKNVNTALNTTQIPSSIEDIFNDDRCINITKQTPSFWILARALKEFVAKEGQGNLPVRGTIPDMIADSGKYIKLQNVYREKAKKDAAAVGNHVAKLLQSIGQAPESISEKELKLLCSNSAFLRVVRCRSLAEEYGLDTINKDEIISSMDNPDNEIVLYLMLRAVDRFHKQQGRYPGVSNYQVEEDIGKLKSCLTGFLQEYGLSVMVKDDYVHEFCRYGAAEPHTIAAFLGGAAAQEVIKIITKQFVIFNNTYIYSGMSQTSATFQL
Nature of the series: Inhibition of recombinant NAE (unknown origin) in presence of ATP at Km concentration by HTRF assay. It is filed as protein-complex assay. On the technique in general: In TR-FRET formats the signal depends on donor and acceptor labels being close together.

Series [15] in a line: Oral bioavailability in rat blood at 10 mg/kg. It counts as ADME, organism-based.
The nature of series [16]: Volume of distribution at steady state in rat blood at 1 mg/kg, iv. It is filed as ADME, organism-based. The following applies: read-out: Vdss.
For series [17], the system named is OCI-Ly10. Nature of the series: Cytotoxicity against human OCI-LY10 cells assessed as reduction in cell viability after 72 hrs by CellTiter-Glo luminescent assay. It is filed as functional, cell-based. The following applies: OCI-Ly10, 72 h. On the technique in general: In ATP-based viability assays light output follows the ATP content of the culture.
A short description of series [18]: Lipophilicity, logD of compound at pH 7.4. It counts as physicochemical. The following applies: buffer.
Series [19] is described as follows: Half life in rat plasma at 1 mg/kg, iv. It is filed as ADME, organism-based.
The test system of series [20] is HCT-116. Nature of the series: Cytotoxicity against human HCT116 cells assessed as reduction in cell viability after 72 hrs by CellTiter-Glo luminescent assay. It is filed as functional, cell-based. The conditions noted are these: HCT-116, 72 h.
Series [21] in a line: Dissociation constant , pKa of the compound. It counts as physicochemical.
A short description of series [22]: Apparent permeability across basolateral to apical side in human Caco2 cells. The following applies: Caco-2. It is filed as ADME, cell-based.
Series [23] has as its system HCT-116. Nature of the series: Antitumor activity against human HCT116 cells xenografted in sc dosed NCr nude mouse assessed as tumor growth inhibition administered on day 1, 4, 8, 11, 15, 18 and 21 by vernier caliper method. The conditions noted are these: dose 200.0 mg/kg, time 21.0 day. It counts as functional, organism-based. Put shortly:
as §1

Series [24] can be described thus: Apparent permeability across apical to basolateral side in human Caco2 cells. It is filed as ADME, cell-based. The following applies: Caco-2.
The nature of series [25]: Clearance in rat blood at 1 mg/kg, iv. It is filed as ADME, organism-based. The following applies: in vivo.

The structures appear in SMILES notation. Calls of active or inactive are those of the source.

Sequence of Carbonic anhydrase 1 (P00915 whole entry): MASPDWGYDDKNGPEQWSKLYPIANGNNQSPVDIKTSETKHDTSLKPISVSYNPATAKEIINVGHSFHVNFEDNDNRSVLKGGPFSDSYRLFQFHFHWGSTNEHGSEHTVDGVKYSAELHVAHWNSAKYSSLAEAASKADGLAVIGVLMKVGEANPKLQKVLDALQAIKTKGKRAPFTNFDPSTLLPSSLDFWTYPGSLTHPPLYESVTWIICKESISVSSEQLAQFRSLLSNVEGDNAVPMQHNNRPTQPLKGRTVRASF

Regarding `Cc1sc(C(=O)c2cncnc2N[C@@H]2C[C@H](COS(N)(=O)=O)[C@@H](O)C2)cc1C1OCCc2ccc(Cl)cc21` (stereo in doubt), the inhibition entry in series [1] and in [2] was “Active” in each case. In addition, the result with OCI-Ly10 [3] and with HCT-116 [4] was Active.
One may read the half-life as the time needed for the level to fall by half in the phase considered. High values mean slow loss, low ones fast loss. What is called AUC is concentration integrated over time. By clearance is commonly meant the rate of elimination divided by the concentration. Higher therefore signals a high capacity for elimination. The term IC50 denotes the midpoint of a concentration-inhibition curve. The bioavailability is the share of a dose that reaches the circulation, judged against a reference dose that is usually intravenous. Read a low bioavailability as little systemic uptake. In general, EC50 refers to the midpoint of the concentration-response curve. In general, logD refers to lipophilicity at a set pH, counting ionised and neutral species. Lower therefore signals a more hydrophilic compound. What is called pKa is the negative logarithm of the acid dissociation constant. Low readings indicate a group that gives up its proton readily, high ones a group that holds its proton tightly. Broadly, the Papp B→A is how fast a substance crosses the layer from the basolateral side. As usually defined, the Papp A→B is how fast a substance crosses the layer from the apical side. Take `NS(=O)(=O)OC[C@H]1C[C@@H](Nc2ncncc2C(=O)c2ccn(Cc3cccc(Br)c3)n2)C[C@@H]1O`: the Vd in series [5] is 5.1 L/kg; in [16], 0.1 L/kg. The half-life in series [6] is 1.2 h; in [19] it was 0.9 h. Further, the exposure (AUC) in series [7] is 0.4 µM·h; in series [8], 10.8 µM·h; in series [11] it was 19.1 µM·h; in series [14], 0.1 µM·h. In addition, the Activity entry with HCT-116 [9], in the series with HCT-116 [12] and with HCT-116 [23] was “Dose-Dependent Effect” throughout. In addition, the clearance came to 85 mL/min/kg in series [10] and 1.67 mL/min/kg in series [25]. Moreover, the IC50 at Carbonic anhydrase 1 came to 50 nM; on NEDD8 activating enzyme it was 228 nM. Also, the bioavailability in series [13] amounted to 7.1%; in series [15] it was 6.9%. Besides, the EC50 in the series with OCI-Ly10 [17] stood at 55 nM; in the series on HCT-116 [20] it was 90 nM. The logD in series [18] turned out to be 2.6. In series [21], this compound came in with a pKa of 3.6. For the same compound, in series [22], the Papp B→A is 64 ×10⁻⁶ cm/s. In [24], the Papp A→B was found to be 1.2 ×10⁻⁶ cm/s.

Values taken from ChEMBL document CHEMBL4834402, “Discovery of TAK-981, a First-in-Class Inhibitor of SUMO-Activating Enzyme for the Treatment of Cancer” (J Med Chem, 2021).
